Data set [1] addresses T1, LasR T75V/Y93F/A127W (Pseudomonas aeruginosa, UniProt P25084, A127W/T75V/Y93F).
T1 sequence (P25084 1-239 T75V/Y93F/A127W): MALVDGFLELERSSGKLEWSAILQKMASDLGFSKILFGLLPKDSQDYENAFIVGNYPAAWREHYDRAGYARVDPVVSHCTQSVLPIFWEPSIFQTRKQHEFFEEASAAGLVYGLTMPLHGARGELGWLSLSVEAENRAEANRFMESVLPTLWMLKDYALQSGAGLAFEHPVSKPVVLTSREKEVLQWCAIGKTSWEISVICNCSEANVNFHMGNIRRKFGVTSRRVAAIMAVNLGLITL
The experiment in a line: E. coli lasB-lux reporter assay, LasR T75V/Y93F/A127W. It counts as cell-based.

Data set [2] concerns the target T2, WT LasR (Pseudomonas aeruginosa, UniProt P25084).
T2 sequence (P25084 1-239): T1 sequence (P25084 1-239 T75V/Y93F/A127W) with V75T, F93Y, W127A
The experiment in a line: Pyocyanin assay, ΔlasI strain with WT LasR. In kind it is cell-based, Pseudomonas aeruginosa PA14. The following applies: 10 μM. The essentials: (§1)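 Overnight LB cultures of PA14 lasI (WT lasR) or lasI lasR T75V/Y93F/A127W were grown at 37°C, diluted (100 μL into 3 mL LB) and shaken 8 h at 37°C. They were then diluted 2 μL into 2 mL LB with DMSO or compound and shaken 17 h at 37°C. OD600 was read, then supernatant OD695 after centrifugation. Pyocyanin = OD695/OD600. n=3, SEM.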

The next data set relates to luciferase. The experiment in a line: Off-target inhibition of luciferase in the E. coli lasB-lux reporter strain. It counts as cell-based. Particulars: high concentrations (>10 μM).
Data set [3] deals with T2, WT LasR. Kind of data set: P. aeruginosa PA14 rhlA-mNG reporter assay, WT lasR. In kind it is cell-based, Pseudomonas aeruginosa PA14. Particulars: ΔlasI P. aeruginosa PA14, 10 μM. The method, boiled down: (§2)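 P. aeruginosa PA14 lasI strains carried WT or T75V/Y93F/A127W lasR at the native chromosomal locus and a chromosomal prhlA-mNG fusion. Overnight cultures were diluted 1:1000 in LB with test compound at 10 μM and grown at 37°C for 8 h. Cells were pelleted and resuspended in PBS. Fluorescence was read at ex 485/em 535 nm, with A600 measured in parallel. n=3, SEM; multiple t-tests.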

A further data set addresses T3, WT LasR LBD (Pseudomonas aeruginosa, UniProt P25084).
T3 sequence (P25084 1-173 limits assumed): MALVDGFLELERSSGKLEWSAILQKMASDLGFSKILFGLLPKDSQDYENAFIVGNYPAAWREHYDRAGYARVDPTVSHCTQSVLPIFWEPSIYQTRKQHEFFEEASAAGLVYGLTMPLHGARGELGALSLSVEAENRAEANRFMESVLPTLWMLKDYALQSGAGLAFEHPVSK
Kind of data set: Protein solubility assay, WT LasR LBD produced in E. coli. It counts as cell-based. The following applies: 10 μM compound. The method, boiled down: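 E. coli BL21(DE3) with plasmid-borne 6xHis-WT LasR LBD were grown overnight, diluted 1:500 in LB with ampicillin and grown to OD600 0.5. Cells were induced with 1 mM IPTG plus test compound at 10 μM final, then shaken 4 h at 25°C or 37°C. Whole-cell lysate and soluble fractions were compared by band intensity. Fraction soluble = soluble band / whole-cell lysate band.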

The target in another data set is T4, LasR T75V/Y93F (Pseudomonas aeruginosa, UniProt P25084, T75V/Y93F).
T4 sequence (P25084 1-239 T75V/Y93F): T1 sequence (P25084 1-239 T75V/Y93F/A127W) with W127A
Kind of data set: E. coli lasB-lux reporter assay, LasR T75V/Y93F. In kind it is cell-based.

The target in the next data set is T5, LasR Y93F/A127W (Pseudomonas aeruginosa, UniProt P25084, A127W/Y93F).
T5 sequence (P25084 1-239 Y93F/A127W): T1 sequence (P25084 1-239 T75V/Y93F/A127W) with V75T
The experiment in a line: E. coli lasB-lux reporter assay, LasR Y93F/A127W. In kind it is cell-based.

The target of data set [4] is T1, LasR T75V/Y93F/A127W. Kind of data set: P. aeruginosa PA14 rhlA-mNG reporter assay, lasR T75V/Y93F/A127W. In kind it is cell-based, Pseudomonas aeruginosa PA14. Particulars: ΔlasI P. aeruginosa PA14, 10 μM. The method, boiled down:
as §2

Another data set addresses T6, LasR T75V (Pseudomonas aeruginosa, UniProt P25084, T75V).
T6 sequence (P25084 1-239 T75V): T1 sequence (P25084 1-239 T75V/Y93F/A127W) with F93Y, W127A
Kind of data set: E. coli lasB-lux reporter assay, LasR T75V. It counts as cell-based.

The next data set concerns the target T7, LasR T75V/A127W (Pseudomonas aeruginosa, UniProt P25084, A127W/T75V).
T7 sequence (P25084 1-239 T75V/A127W): T1 sequence (P25084 1-239 T75V/Y93F/A127W) with F93Y
The experiment in a line: E. coli lasB-lux reporter assay, LasR T75V/A127W. It counts as cell-based.

Another data set deals with T8, LasR Y93F (Pseudomonas aeruginosa, UniProt P25084, Y93F).
T8 sequence (P25084 1-239 Y93F): T1 sequence (P25084 1-239 T75V/Y93F/A127W) with V75T, W127A
The experiment in a line: E. coli lasB-lux reporter assay, LasR Y93F. In kind it is cell-based.

The target in data set [5] is T2, WT LasR. The experiment in a line: E. coli lasB-lux reporter assay, WT LasR. In kind it is cell-based.
Data set [6] has as its target T1, LasR T75V/Y93F/A127W. The experiment in a line: Pyocyanin assay, ΔlasI strain with LasR T75V/Y93F/A127W. In kind it is cell-based, Pseudomonas aeruginosa PA14. The following applies: 10 μM. The method, boiled down: as §1
Another data set deals with T9, LasR R61A (Pseudomonas aeruginosa, UniProt P25084, R61A).
T9 sequence (P25084 1-239 R61A): T1 sequence (P25084 1-239 T75V/Y93F/A127W) with R61A, V75T, F93Y, W127A
The experiment in a line: E. coli lasB-lux reporter assay, LasR R61A. It counts as cell-based.

For another data set, the target named is T10, LasR LBD (Pseudomonas aeruginosa, UniProt P25084).
T10 sequence (P25084 1-173 limits assumed): T3 sequence (P25084 1-173 limits assumed)
The experiment in a line: Thermal shift assay, LasR LBD:BB0126. It counts as binding. The essentials:
(§3)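 6xHis-LasR LBD (WT or T75V/Y93F/A127W) was expressed in E. coli BL21(DE3) with 1 mM IPTG and 100 μM ligand (4 h, 25°C), then purified by Ni-NTA and size exclusion. Ligand-bound protein at 5 μM in 20 mM Tris-HCl pH 8, 200 mM NaCl, 1 mM DTT, with DMSO or 10 μM ligand, stood 15 min at room temperature. SYPRO Orange was added just before the run. Heating from 25 to 99°C at 0.05°C/s; fluorescence on ROX setting.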

Data set [7] has as its system WT LasR. The experiment in a line: E. coli lasB-lux reporter assay, WT LasR. It counts as cell-based, Pseudomonas aeruginosa. The following applies: LasR T75V, Y93F and A127W single mutations, each relative to WT LasR.
In a further data set the target is T11, LasR LBD T75V/Y93F/A127W (Pseudomonas aeruginosa, UniProt P25084, A127W/T75V/Y93F).
T11 sequence (P25084 1-173 T75V/Y93F/A127W limits assumed): T3 sequence (P25084 1-173 limits assumed) with T75V, Y93F, A127W
The experiment in a line: Thermal shift assay, LasR LBD T75V/Y93F/A127W:BB0126. It counts as binding. The following applies: for effect of excess ligand on Tm: LasR LBD T75V/Y93F/A127W:BB0126 with 10 μM excess ligand. The method, boiled down: as §3

Where a chain is given by its changes, count along the chain named.

Consider three molecules from paper PMC6601336 (ACS chemical biology, 2019).

On to `O=C(CCCOc1cccc(Br)c1)N[C@H]1C[C@@H]2C[C@@H]2C1=O` (relative stereo) [BB0020, 4-(3-bromophenoxy)-N-(rel-(1S,3S,5S)-2-oxobicyclo[3.1.0]hexan-3-yl)butanamide], for which the EC50 came out at 20 nM on LasR T75V/Y93F/A127W [1]; 20 nM on LasR T75V/Y93F; 100 nM on LasR Y93F/A127W; 15 nM on LasR T75V; 20 nM on LasR T75V/A127W; 15 nM on LasR Y93F. The molecule also had an EC50 on WT LasR [5] of 6 nM. Besides, the pyocyanin production entry at WT LasR [2] and on LasR T75V/Y93F/A127W [6] was “activated both LasR alleles equally” in each case. In addition, the “off-target inhibition of luciferase” value in the data set with luciferase is given as “caused off-target inhibition of luciferase”. For the same molecule, the “activation of prhlA-mNG” value is listed as “activated prhlA-mNG” on WT LasR [3] and “activated the reporter” at LasR T75V/Y93F/A127W [4]. In addition, the “soluble WT LasR LBD” value at WT LasR LBD (induction at 25°C) was “yielded soluble WT LasR LBD”.
For `CS(=O)(=O)c1cccc(OCCCC(=O)N[C@H]2C[C@@H]3C[C@@H]3C2=O)c1` (relative stereo) [BB0126, 4-(3-(methylsulfonyl)phenoxy)-N-(rel-(1S,3S,5S)-2-oxobicyclo[3.1.0]hexan-3-yl)butanamide], the EC50 on LasR T75V/Y93F/A127W [1] was 50 nM; at LasR T75V/Y93F, 600 nM; at LasR T75V, 1500 nM; at LasR T75V/A127W, 50 nM; at LasR R61A it was over 10 µM; on WT LasR [5], over 3100 nM. Further, the “off-target inhibition of luciferase” value with luciferase is reported as “caused off-target inhibition of luciferase”. Moreover, the “activation of prhlA-mNG” value at WT LasR [3] is recorded as “not in response to BB0126”; at LasR T75V/Y93F/A127W [4], “activated the reporter”. Also, the “soluble WT LasR LBD” value on WT LasR LBD (induction at 25°C) is “yielded soluble WT LasR LBD”; on WT LasR LBD (induction at 37°C), “significantly less soluble”. At LasR LBD (LasR LBD:BB0126 in the presence of excess BB0126 (10 μM)), the melting temperature peak amounted to 49.9 °C. The “thermal stability of the complex” value on LasR LBD (LasR LBD:BB0126 without additional ligand) is recorded as “unstable above room temperature”. Moreover, the “fold lower EC50 with the mutations” value in the data set with WT LasR [7] is recorded as 2-to 6 fold. For the same molecule, the “effect of excess ligand on Tm” value on LasR LBD T75V/Y93F/A127W is reported as “further enhanced the Tm”. For the same molecule, at LasR LBD T75V/Y93F/A127W (LasR LBD T75V/Y93F/A127W:BB0126 without additional ligand), the Tm was 46.8 °C. Besides, on LasR T75V/Y93F/A127W [6], the pyocyanin production entry was “responded to BB0126”.
With `CCCCCCCCCC(=O)CC(=O)N[C@H]1CCOC1=O` [3OC12HSL, N-3-oxo-dodecanoyl-L-homoserine lactone, reference compound], the pyocyanin production result at WT LasR [2] is “induced pyocyanin production”. In addition, the “soluble WT LasR LBD” value on WT LasR LBD (induction at 25°C) is reported as “yielded soluble WT LasR LBD”. Moreover, on LasR LBD (LasR LBD:BB0126 with 10 μM exogenous 3OC12HSL), the “stabilization by exogenous ligand” value was “highly effective at binding to and stabilizing the LasR LBD”. Besides, the “effect of excess ligand on Tm” value at LasR LBD T75V/Y93F/A127W is reported as “had no effect”.
